Laboratory results as given in ChEMBL document CHEMBL1821604, “Anticancer activity and cDNA microarray studies of a (RS)-1,2,3,5-tetrahydro-4,1-benzoxazepine-3-yl]-6-chloro-9H-purine, and an acyclic (RS)-O,N-acetalic 6-chloro-7H-purine” (Eur J Med Chem, 2011).

Tests used:
Assay type in all cases: functional
[1] = tested on: HT-29; test: Upregulation of COL3A1 gene expression in human HT-29 cells at IC50 after 48 hrs by cDNA microarray technique relative to control
[2] = tested on: MCF7; test: Down regulation of PARK2 gene expression in human MCF7 cells at IC50 after 48 hrs by cDNA microarray technique relative to control
[3] = tested on: MCF7; test: Down regulation of C1orf131 gene expression in human MCF7 cells at IC50 after 48 hrs by cDNA microarray technique relative to control
Summary of the method: (§1)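 8 × 10⁶ cells exposed 48 h to compound at its IC50 concentration; total RNA isolated with trizol/chloroform and RNeasy columns including on-column DNase step; RNA quantified by OD 260/280; DMSO-treated cultures as control.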

[4] = tested on: MCF7; test: Down regulation of SLC16A7 gene expression in human MCF7 cells at IC50 after 48 hrs by cDNA microarray technique relative to control
[5] = tested on: HT-29; test: Upregulation of YPEL1 gene expression in human HT-29 cells at IC50 after 48 hrs by cDNA microarray technique relative to control
[6] = tested on: HT-29; test: Upregulation of LOC283385 gene expression in human HT-29 cells at IC50 after 48 hrs by cDNA microarray technique relative to control
[7] = tested on: MCF7; test: Down regulation of TSSK6 gene expression in human MCF7 cells at IC50 after 48 hrs by cDNA microarray technique relative to control
[8] = tested on: MCF7; test: Down regulation of CHST9 gene expression in human MCF7 cells at IC50 after 48 hrs by cDNA microarray technique relative to control; summary of the method: as §1
[9] = tested on: MCF7; test: Down regulation of FLJ22955 gene expression in human MCF7 cells at IC50 after 48 hrs by cDNA microarray technique relative to control
Summary of the method: (§2)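 Cells (8 × 10⁶) were cultured in DMEM with 10% heat-inactivated FBS at 37 °C under 5% CO₂. They were exposed for 48 h to compound at its IC₅₀, with DMSO-treated parallel cultures as controls (final DMSO ≤0.1% v/v). Total RNA was isolated by trizol/chloroform phase separation, RNeasy column cleanup and on-column DNase, then quantified by OD260/OD280. Expression was profiled by cDNA microarray relative to control.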

[10] = tested on: HT-29; test: Upregulation of PDGFA gene expression in human HT-29 cells at IC50 after 48 hrs by cDNA microarray technique relative to control
[11] = tested on: HT-29; test: Upregulation of NAV1 gene expression in human HT-29 cells at IC50 after 48 hrs by cDNA microarray technique relative to control
[12] = tested on: HT-29; test: Down regulation of GNRHR2 gene expression in human HT-29 cells at IC50 after 48 hrs by cDNA microarray technique relative to control; summary of the method: as §2
[13] = tested on: HT-29; test: Down regulation of MGC35130 gene expression in human HT-29 cells at IC50 after 48 hrs by cDNA microarray technique relative to control
[14] = tested on: HT-29; test: Down regulation of FLJ25476 gene expression in human HT-29 cells at IC50 after 48 hrs by cDNA microarray technique relative to control; summary of the method: as §2
[15] = tested on: HT-29; test: Down regulation of KCNJ16 gene expression in human HT-29 cells at IC50 after 48 hrs by cDNA microarray technique relative to control; summary of the method: as §2
[16] = tested on: HT-29; test: Down regulation of SCD4 gene expression in human HT-29 cells at IC50 after 48 hrs by cDNA microarray technique relative to control
[17] = tested on: HT-29; test: Down regulation of FADS6 gene expression in human HT-29 cells at IC50 after 48 hrs by cDNA microarray technique relative to control; summary of the method: as §2
[18] = tested on: HT-29; test: Down regulation of FLJ32871 gene expression in human HT-29 cells at IC50 after 48 hrs by cDNA microarray technique relative to control; summary of the method: as §2
[19] = tested on: HT-29; test: Down regulation of ETV1 gene expression in human HT-29 cells at IC50 after 48 hrs by cDNA microarray technique relative to control; summary of the method: as §2
[20] = tested on: MCF7; test: Upregulation of WBSCR27 gene expression in human MCF7 cells at IC50 after 48 hrs by cDNA microarray technique relative to control
[21] = tested on: MCF7; test: Upregulation of BTBD12 gene expression in human MCF7 cells at IC50 after 48 hrs by cDNA microarray technique relative to control
[22] = tested on: MCF7; test: Upregulation of SMARCA1 gene expression in human MCF7 cells at IC50 after 48 hrs by cDNA microarray technique relative to control
[23] = tested on: MCF7; test: Upregulation of KIAA1277 gene expression in human MCF7 cells at IC50 after 48 hrs by cDNA microarray technique relative to control
[24] = tested on: MCF7; test: Upregulation of MGC32020 gene expression in human MCF7 cells at IC50 after 48 hrs by cDNA microarray technique relative to control
[25] = tested on: MCF7; test: Upregulation of CRTAM gene expression in human MCF7 cells at IC50 after 48 hrs by cDNA microarray technique relative to control
[26] = tested on: MCF7; test: Upregulation of ERG gene expression in human MCF7 cells at IC50 after 48 hrs by cDNA microarray technique relative to control
[27] = tested on: HT-29; test: Down regulation of FLJ23436 gene expression in human HT-29 cells at IC50 after 48 hrs by cDNA microarray technique relative to control; summary of the method: as §2
[28] = tested on: HT-29; test: Down regulation of MGC33637 gene expression in human HT-29 cells at IC50 after 48 hrs by cDNA microarray technique relative to control
[29] = tested on: HT-29; test: Down regulation of ANXA6 gene expression in human HT-29 cells at IC50 after 48 hrs by cDNA microarray technique relative to control; summary of the method: as §1
[30] = tested on: MCF7; test: Upregulation of ZNF505 gene expression in human MCF7 cells at IC50 after 48 hrs by cDNA microarray technique relative to control
[31] = tested on: MCF7; test: Upregulation of FLJ14075 gene expression in human MCF7 cells at IC50 after 48 hrs by cDNA microarray technique relative to control
[32] = tested on: MCF7; test: Upregulation of GALNT13 gene expression in human MCF7 cells at IC50 after 48 hrs by cDNA microarray technique relative to control
[33] = tested on: MCF7; test: Upregulation of ATP12A gene expression in human MCF7 cells at IC50 after 48 hrs by cDNA microarray technique relative to control
[34] = tested on: MCF7; test: Down regulation of TDGF1 gene expression in human MCF7 cells at IC50 after 48 hrs by cDNA microarray technique relative to control
[35] = tested on: MCF7; test: Down regulation of OR8A1 gene expression in human MCF7 cells at IC50 after 48 hrs by cDNA microarray technique relative to control
[36] = tested on: MCF7; test: Down regulation of PARP9 gene expression in human MCF7 cells at IC50 after 48 hrs by cDNA microarray technique relative to control
[37] = tested on: HT-29; test: Down regulation of RALGDS gene expression in human HT-29 cells at IC50 after 48 hrs by cDNA microarray technique relative to control
[38] = tested on: HT-29; test: Down regulation of PP1201 gene expression in human HT-29 cells at IC50 after 48 hrs by cDNA microarray technique relative to control

With `COC(CN(c1ccccc1CO)S(=O)(=O)c1ccccc1[N+](=O)[O-])n1cnc2ncnc(Cl)c21` (racemic) as the molecule, how does the “fold change (FC)” value [1] read?
Its value is 4.72.

What about the “fold change (FC)” value [2] of the same molecule?
The value was -2.2.

And the “fold change (FC)” value [3]?
The value was -2.26.

What about the “fold change (FC)” value [4] of the same molecule?
Its value is -2.27.

And the “fold change (FC)” value [5]?
Its value is 4.71.

What about the fold change (FC) [6] of the same molecule?
The fold change (FC) was 4.37.

What about the “fold change (FC)” value [7] of the same molecule?
Its value is -2.43.

What about the “fold change (FC)” value [8] of the same molecule?
Its value is -2.53.

What about the “fold change (FC)” value [9] of the same molecule?
The value was -2.65.

And the “fold change (FC)” value [10]?
Its value is 2.15.

And the “fold change (FC)” value [11]?
The value was 2.06.

What about the “fold change (FC)” value [12] of the same molecule?
The value was -2.03.

What about the “fold change (FC)” value [13] of the same molecule?
Its value is -2.05.

What about the “fold change (FC)” value [14] of the same molecule?
The value was -2.11.

And the “fold change (FC)” value [15]?
The value was -2.21.

And the “fold change (FC)” value [16]?
Its value is -2.25.

And the “fold change (FC)” value [17]?
Its value is -2.34.

What about the “fold change (FC)” value [18] of the same molecule?
Its value is -2.51.

What about the “fold change (FC)” value [19] of the same molecule?
Its value is -2.63.

What about the “fold change (FC)” value [20] of the same molecule?
The value was 3.59.

What about the “fold change (FC)” value [21] of the same molecule?
The value was 3.24.

And the “fold change (FC)” value [22]?
Its value is 2.91.

What about the “fold change (FC)” value [23] of the same molecule?
Its value is 2.21.

What about the “fold change (FC)” value [24] of the same molecule?
The value was 2.09.

And the “fold change (FC)” value [25]?
The value was 2.09.

And the “fold change (FC)” value [26]?
Its value is 2.

Which results are given for `O=C(OCC1c2ccccc2-c2ccccc21)N1CC(n2cnc3c(Cl)ncnc32)OCc2ccccc21` (racemic)?
fold change (FC) [27]: -2.2; fold change (FC) [28]: -2.25; fold change (FC) [29]: -2.27; fold change (FC) [30]: 5.62; fold change (FC) [31]: 4.84; fold change (FC) [32]: 3.23; fold change (FC) [33]: 2.05; fold change (FC) [34]: -3; fold change (FC) [35]: -3.03; fold change (FC) [36]: -3.23; fold change (FC) [37]: -2.01; fold change (FC) [38]: -2.04
